Key:
Salmonella typhimurium [1] = test: Mutagenic activity in Salmonella Typhimurium TA102 assessed as number of revertants at 50 ug/plate in presence of Wistar rat S9 liver homogenate; type: toxicity, organism-based, Liver S9 fraction; settings: salmonella enterica subsp. enterica serovar typhimurium
Procedure, shortened: (§1)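 Salmonella/microsome plate test, with or without S9 from livers of male Wistar rats (~200 g). Strain markers and spontaneous revertant counts were routinely verified. Revertants are reported as mean ± standard error of triplicate plates. Strain-specific positive controls were used, with 2-aminoanthracene for all strains when S9 was present.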

Salmonella typhimurium [2] = test: Mutagenic activity in Salmonella Typhimurium TA102 assessed as number of revertants at 0.01 ug/plate in presence of Wistar rat S9 liver homogenate; type: toxicity, organism-based, Liver S9 fraction; settings: salmonella enterica subsp. enterica serovar typhimurium; procedure, shortened: as §1
Salmonella typhimurium [3] = test: Mutagenic activity in Salmonella Typhimurium TA98 assessed as number of revertants at 1 ug/plate in presence of Wistar rat S9 liver homogenate; type: toxicity, organism-based, Liver S9 fraction; settings: salmonella enterica subsp. enterica serovar typhimurium; procedure, shortened: as §1
Salmonella typhimurium [4] = test: Mutagenic activity in Salmonella Typhimurium TA100 assessed as number of revertants at 100 ug/plate in presence of Wistar rat S9 liver homogenate; type: toxicity, organism-based, Liver S9 fraction; settings: salmonella enterica subsp. enterica serovar typhimurium; procedure, shortened: as §1
Salmonella typhimurium [5] = test: Mutagenic activity in Salmonella Typhimurium TA102 assessed as number of revertants at 0.01 ug/plate in absence of Wistar rat S9 liver homogenate; type: toxicity, organism-based; settings: salmonella enterica subsp. enterica serovar typhimurium; procedure, shortened: as §1
Salmonella typhimurium [6] = test: Mutagenic activity in Salmonella Typhimurium TA102 assessed as number of revertants at 20 ug/plate in presence of Wistar rat S9 liver homogenate; type: toxicity, organism-based, Liver S9 fraction; settings: salmonella enterica subsp. enterica serovar typhimurium; procedure, shortened: as §1
Salmonella typhimurium [7] = test: Mutagenic activity in Salmonella Typhimurium TA98 assessed as number of revertants at 50 ug/plate in presence of Wistar rat S9 liver homogenate; type: toxicity, organism-based, Liver S9 fraction; settings: salmonella enterica subsp. enterica serovar typhimurium
Procedure, shortened: (§2)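 Salmonella/microsome plate test (Ames) in strain TA98, with genetic markers and spontaneous revertant counts verified routinely. Run with and without S9 mix, the S9 being liver postmitochondrial supernatant from male Wistar rats of about 200 g. Doses ran from 0.01 to 100 µg/plate. Revertants are the mean of triplicate plates with standard error. Positive controls were 0.5 µg 4-nitroquinoline-N-oxide without S9 and 15 µg 2-aminoanthracene with S9.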

Salmonella typhimurium [8] = test: Mutagenic activity in Salmonella Typhimurium TA98 assessed as number of revertants at 10 ug/plate in absence of Wistar rat S9 liver homogenate; type: toxicity, organism-based; settings: salmonella enterica subsp. enterica serovar typhimurium; procedure, shortened: as §1
Salmonella typhimurium [9] = test: Mutagenic activity in Salmonella Typhimurium TA98 assessed as number of revertants at 100 ug/plate in absence of Wistar rat S9 liver homogenate; type: toxicity, organism-based; settings: salmonella enterica subsp. enterica serovar typhimurium; procedure, shortened: as §2
Salmonella typhimurium [10] = test: Mutagenic activity in Salmonella Typhimurium TA98 assessed as number of revertants at 0.1 ug/plate in absence of Wistar rat S9 liver homogenate; type: toxicity, organism-based; settings: salmonella enterica subsp. enterica serovar typhimurium; procedure, shortened: as §1
Salmonella typhimurium [11] = test: Mutagenic activity in Salmonella Typhimurium TA102 assessed as number of revertants at 50 ug/plate in absence of Wistar rat S9 liver homogenate; type: toxicity, organism-based; settings: salmonella enterica subsp. enterica serovar typhimurium; procedure, shortened: as §1
Salmonella typhimurium [12] = test: Mutagenic activity in Salmonella Typhimurium TA100 assessed as number of revertants at 1 ug/plate in absence of Wistar rat S9 liver homogenate; type: toxicity, organism-based; settings: salmonella enterica subsp. enterica serovar typhimurium; procedure, shortened: as §1
Salmonella typhimurium [13] = test: Mutagenic activity in Salmonella Typhimurium TA100 assessed as number of revertants at 10 ug/plate in absence of Wistar rat S9 liver homogenate; type: toxicity, organism-based; settings: salmonella enterica subsp. enterica serovar typhimurium; procedure, shortened: as §1
Salmonella typhimurium [14] = test: Mutagenic activity in Salmonella Typhimurium TA100 assessed as number of revertants at 10 ug/plate in presence of Wistar rat S9 liver homogenate; type: toxicity, organism-based, Liver S9 fraction; settings: salmonella enterica subsp. enterica serovar typhimurium; procedure, shortened: as §1
Salmonella typhimurium [15] = test: Mutagenic activity in Salmonella Typhimurium TA100 assessed as number of revertants at 0.01 ug/plate in presence of Wistar rat S9 liver homogenate; type: toxicity, organism-based, Liver S9 fraction; settings: salmonella enterica subsp. enterica serovar typhimurium; procedure, shortened: as §1
Myzus persicae = test: Antifeedant effect against Myzus persicae assessed as inhibition index at 100 ug/cm2 relative to control; type: functional; design: scale not given: the % may be the effect or the level left
Procedure, shortened: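 Choice settling test on apterous adult M. persicae: 20 boxes of 10 aphids per treatment. Settling inhibition %SI = [1 − (%aphids on treated/%aphids on control surface)] × 100.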

Salmonella typhimurium [16] = test: Mutagenic activity in Salmonella Typhimurium TA100 assessed as number of revertants at 20 ug/plate in absence of Wistar rat S9 liver homogenate; type: toxicity, organism-based; settings: salmonella enterica subsp. enterica serovar typhimurium; procedure, shortened: as §1
Salmonella typhimurium [17] = test: Mutagenic activity in Salmonella Typhimurium TA98 assessed as number of revertants at 0.01 ug/plate in absence of Wistar rat S9 liver homogenate; type: toxicity, organism-based; settings: salmonella enterica subsp. enterica serovar typhimurium; procedure, shortened: as §1
Salmonella typhimurium [18] = test: Mutagenic activity in Salmonella Typhimurium TA100 assessed as number of revertants at 20 ug/plate in presence of Wistar rat S9 liver homogenate; type: toxicity, organism-based, Liver S9 fraction; settings: salmonella enterica subsp. enterica serovar typhimurium; procedure, shortened: as §1
[19] = test system: Leptinotarsa decemlineata; test: Insecticidal activity against Leptinotarsa decemlineata assessed as mortality at 5 ug by hemolymph injection after 72 hrs; type: functional
Procedure, shortened: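 Adult L. decemlineata (20 beetles) were injected with 5 µg in DMSO through the metepimeron suture of the thorax. Beetles were kept on potato leaves. Symptoms and mortality were recorded up to 3 days, analysed by contingency tables and Abbott-corrected.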

Salmonella typhimurium [20] = test: Mutagenic activity in Salmonella Typhimurium TA100 assessed as number of revertants at 0.01 ug/plate in absence of Wistar rat S9 liver homogenate; type: toxicity, organism-based; settings: salmonella enterica subsp. enterica serovar typhimurium; procedure, shortened: as §1
Salmonella typhimurium [21] = test: Mutagenic activity in Salmonella Typhimurium TA100 assessed as number of revertants at 50 ug/plate in presence of Wistar rat S9 liver homogenate; type: toxicity, organism-based, Liver S9 fraction; settings: salmonella enterica subsp. enterica serovar typhimurium; procedure, shortened: as §1
Salmonella typhimurium [22] = test: Mutagenic activity in Salmonella Typhimurium TA102 assessed as number of revertants at 0.1 ug/plate in absence of Wistar rat S9 liver homogenate; type: toxicity, organism-based; settings: salmonella enterica subsp. enterica serovar typhimurium; procedure, shortened: as §1
Salmonella typhimurium [23] = test: Mutagenic activity in Salmonella Typhimurium TA98 assessed as number of revertants at 20 ug/plate in absence of Wistar rat S9 liver homogenate; type: toxicity, organism-based; settings: salmonella enterica subsp. enterica serovar typhimurium; procedure, shortened: as §2
Salmonella typhimurium [24] = test: Mutagenic activity in Salmonella Typhimurium TA98 assessed as number of revertants at 10 ug/plate in presence of Wistar rat S9 liver homogenate; type: toxicity, organism-based, Liver S9 fraction; settings: salmonella enterica subsp. enterica serovar typhimurium; procedure, shortened: as §1
Salmonella typhimurium [25] = test: Mutagenic activity in Salmonella Typhimurium TA102 assessed as number of revertants at 20 ug/plate in absence of Wistar rat S9 liver homogenate; type: toxicity, organism-based; settings: salmonella enterica subsp. enterica serovar typhimurium; procedure, shortened: as §1
Salmonella typhimurium [26] = test: Mutagenic activity in Salmonella Typhimurium TA100 assessed as number of revertants at 0.1 ug/plate in presence of Wistar rat S9 liver homogenate; type: toxicity, organism-based, Liver S9 fraction; settings: salmonella enterica subsp. enterica serovar typhimurium; procedure, shortened: as §1
Salmonella typhimurium [27] = test: Mutagenic activity in Salmonella Typhimurium TA102 assessed as number of revertants at 1 ug/plate in absence of Wistar rat S9 liver homogenate; type: toxicity, organism-based; settings: salmonella enterica subsp. enterica serovar typhimurium; procedure, shortened: as §1
Salmonella typhimurium [28] = test: Mutagenic activity in Salmonella Typhimurium TA98 assessed as number of revertants at 1 ug/plate in absence of Wistar rat S9 liver homogenate; type: toxicity, organism-based; settings: salmonella enterica subsp. enterica serovar typhimurium; procedure, shortened: as §1
Salmonella typhimurium [29] = test: Mutagenic activity in Salmonella Typhimurium TA100 assessed as number of revertants at 1 ug/plate in presence of Wistar rat S9 liver homogenate; type: toxicity, organism-based, Liver S9 fraction; settings: salmonella enterica subsp. enterica serovar typhimurium; procedure, shortened: as §1
Salmonella typhimurium [30] = test: Mutagenic activity in Salmonella Typhimurium TA102 assessed as number of revertants at 100 ug/plate in absence of Wistar rat S9 liver homogenate; type: toxicity, organism-based; settings: salmonella enterica subsp. enterica serovar typhimurium; procedure, shortened: as §1
Salmonella typhimurium [31] = test: Mutagenic activity in Salmonella Typhimurium TA102 assessed as number of revertants at 100 ug/plate in presence of Wistar rat S9 liver homogenate; type: toxicity, organism-based, Liver S9 fraction; settings: salmonella enterica subsp. enterica serovar typhimurium; procedure, shortened: as §1
Spodoptera littoralis = test: Antifeedant effect against Spodoptera littoralis L6 larvae assessed as relative consumption rate at 10 ug, po after 72 hrs; type: functional
Procedure, shortened: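 Preweighed, newly emerged S. littoralis L6 larvae (20 per experiment) were orally cannulated with 10 µg in 2 µL DMSO; controls got solvent alone. Relative consumption and growth rates were calculated at 72 h on a dry-weight basis. Log-transformed weights were analysed by ANOVA with LSD tests.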

Salmonella typhimurium [32] = test: Mutagenic activity in Salmonella Typhimurium TA98 assessed as number of revertants at 100 ug/plate in presence of Wistar rat S9 liver homogenate; type: toxicity, organism-based, Liver S9 fraction; settings: salmonella enterica subsp. enterica serovar typhimurium; procedure, shortened: as §2

Structure (SMILES)	Activity (Salmonella typhimurium [1])	Activity (Salmonella typhimurium [2])	Activity (Salmonella typhimurium [3])	Activity (Salmonella typhimurium [4])	Activity (Salmonella typhimurium [5])	Activity (Salmonella typhimurium [6])	Activity (Salmonella typhimurium [7])	Activity (Salmonella typhimurium [8])	Activity (Salmonella typhimurium [9])	Activity (Salmonella typhimurium [10])	Activity (Salmonella typhimurium [11])	Activity (Salmonella typhimurium [12])	Activity (Salmonella typhimurium [13])	Activity (Salmonella typhimurium [14])	Activity (Salmonella typhimurium [15])	Activity (Myzus persicae) [%]	Activity (Salmonella typhimurium [16])	Activity (Salmonella typhimurium [17])	Activity (Salmonella typhimurium [18])	Activity [19] [%]	other results
CCCCCCCCCCCC[C@@H](O)[C@H]1CC[C@H]([C@H](O)CCCC[C@H](O)CCCCC[C@@H](O)CC2=CC(C)OC2=O)O1 (stereo partly drawn) [ANNONACIN]	430	443	27	88	328	432	25	34	14	30	169	125	104	145	135	<40	96	33	139	29.68	Activity (Salmonella typhimurium [20]): 150; Activity (Salmonella typhimurium [21]): 99; Activity (Salmonella typhimurium [22]): 296; Activity (Salmonella typhimurium [23]): 36; Activity (Salmonella typhimurium [24]): 19; Activity (Salmonella typhimurium [25]): 204; Activity (Salmonella typhimurium [26]): 139; Activity (Salmonella typhimurium [27]): 277; Activity (Salmonella typhimurium [28]): 32; Activity (Salmonella typhimurium [29]): 140; Activity (Salmonella typhimurium [30]): 126; Activity (Salmonella typhimurium [31]): 437; Activity (Spodoptera littoralis): 20.53 mg; Activity (Salmonella typhimurium [32]): 28
CCCCCC[C@H](O)CCC[C@H](O)[C@H]1CC[C@H]([C@H]2CC[C@H]([C@H](O)CCCCCCCCCCCCC3=C[C@H](C)OC3=O)O2)O1 [SQUAMOCIN]	99	414	39	102	259	139	36	18	6	25	93	114	69	142	147	<40	68	27	135	92.18	Activity (Salmonella typhimurium [20]): 154; Activity (Salmonella typhimurium [21]): 118; Activity (Salmonella typhimurium [22]): 243; Activity (Salmonella typhimurium [23]): 13; Activity (Salmonella typhimurium [24]): 41; Activity (Salmonella typhimurium [25]): 98; Activity (Salmonella typhimurium [26]): 137; Activity (Salmonella typhimurium [27]): 182; Activity (Salmonella typhimurium [28]): 26; Activity (Salmonella typhimurium [29]): 138; Activity (Salmonella typhimurium [30]): 80; Activity (Salmonella typhimurium [31]): 88; Activity (Spodoptera littoralis): 20.35 mg; Activity (Salmonella typhimurium [32]): 31

Source: ChEMBL document CHEMBL1142626, “Insecticidal and mutagenic evaluation of two annonaceous acetogenins” (J Nat Prod, 2000)
